Measurements taken from ChEMBL document CHEMBL1275301, “Antihypertensive activity of newer 1,4-dihydro-5-pyrimidine carboxamides: synthesis and pharmacological evaluation” (2010).
Calls of active or inactive are those of the source. The calls are words filed in the database; no cut-off is given here.

Key:
[1] = test system: Rattus norvegicus; assay: Antihypertensive activity against DOCA-salt induced hypertension in albino rat assessed as reduction in systolic blood pressure at 10 mg/kg, po after 120 mins by tail-cuff method; type: functional; settings: Artery, 2 h
In short: (§1)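 Rats given DOCA 20 mg/kg s.c. twice weekly in olive oil for 4 weeks, with 1% w/v NaCl as drinking water, reaching systolic 160–180 mm Hg. Rats were trained in restrainer and tail-cuff sessions. Compounds in 0.5% CMC were dosed at 10 mg/kg by oral feeding needle, with vehicle and nifedipine groups. BP was read before dosing and after, with the tail warmed at 37 °C for 2–5 min. Each compound was run three times in one week and readings averaged.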

[2] = test system: Rattus norvegicus; assay: Antihypertensive activity against DOCA-salt induced hypertension in albino rat assessed as reduction in systolic blood pressure at 10 mg/kg, po after 600 mins by tail-cuff method; type: functional; settings: Artery, 10 h; in short: as §1
[3] = test system: Rattus norvegicus; assay: Antihypertensive activity against DOCA-salt induced hypertension in albino rat assessed as reduction in systolic blood pressure at 10 mg/kg, po after 60 mins by tail-cuff method; type: functional; settings: Artery, 1 h; in short: as §1
[4] = test system: Rattus norvegicus; assay: Antihypertensive activity against DOCA-salt induced hypertension in albino rat assessed as reduction in systolic blood pressure at 10 mg/kg, po after 180 mins by tail-cuff method; type: functional; settings: Artery, 3 h; in short: as §1
[5] = test system: Rattus norvegicus; assay: Antihypertensive activity against DOCA-salt induced hypertension in albino rat assessed as reduction in systolic blood pressure at 10 mg/kg, po after 240 mins by tail-cuff method; type: functional; settings: Artery, 4 h; in short: as §1
[6] = test system: Rattus norvegicus; assay: Antihypertensive activity against DOCA-salt induced hypertension in albino rat assessed as reduction in systolic blood pressure at 10 mg/kg, po up to 360 mins by tail-cuff method; type: functional, organism-based; parameters: dose 10 mg/kg; settings: Artery; in short: as §1
[7] = test system: Rattus norvegicus; assay: Antihypertensive activity against DOCA-salt induced hypertension in albino rat assessed as reduction in systolic blood pressure at 10 mg/kg, po after 900 mins by tail-cuff method; type: functional; settings: Artery, 15 h; in short: as §1
[8] = test system: Rattus norvegicus; assay: Antihypertensive activity against DOCA-salt induced hypertension in albino rat assessed as reduction in systolic blood pressure at 10 mg/kg, po after 720 mins by tail-cuff method; type: functional; settings: Artery, 12 h; in short: as §1
[9] = test system: Rattus norvegicus; assay: Antihypertensive activity against DOCA-salt induced hypertension in albino rat assessed as reduction in systolic blood pressure at 10 mg/kg, po after 30 mins by tail-cuff method; type: functional; settings: Artery, 0.5 h; in short: as §1
[10] = test system: Rattus norvegicus; assay: Antihypertensive activity against DOCA-salt induced hypertension in albino rat assessed as reduction in systolic blood pressure at 10 mg/kg, po after 360 mins by tail-cuff method; type: functional; settings: Artery, 6 h; in short: as §1
[11] = test system: Rattus norvegicus; assay: Antihypertensive activity against DOCA-salt induced hypertension in albino rat assessed as reduction in systolic blood pressure at 10 mg/kg, po after 15 mins by tail-cuff method; type: functional; settings: Artery, 0.25 h; in short: as §1
[12] = test system: Rattus norvegicus; assay: Antihypertensive activity against DOCA-salt induced hypertension in albino rat assessed as reduction in systolic blood pressure at 10 mg/kg, po after 300 mins by tail-cuff method; type: functional; settings: Artery, 5 h; in short: as §1

Compound | inhibition in vivo at 10 mg/kg [1] [%] | inhibition in vivo at 10 mg/kg [2] [%] | inhibition in vivo at 10 mg/kg [3] [%] | inhibition in vivo at 10 mg/kg [4] [%] | inhibition in vivo at 10 mg/kg [5] [%] | Activity [6] | inhibition in vivo at 10 mg/kg [7] [%] | inhibition in vivo at 10 mg/kg [8] [%] | inhibition in vivo at 10 mg/kg [9] [%] | inhibition in vivo at 10 mg/kg [10] [%] | inhibition in vivo at 10 mg/kg [11] [%] | inhibition in vivo at 10 mg/kg [12] [%]
CC1=C(C(=O)Nc2ccc(Br)cc2)C(c2ccc(Cl)cc2Cl)N=C(SCc2cccc(Cl)c2)N1 (stereo unspecified) | 8.8 | 15.4 | 6.2 | 11.9 | 15.9 | Active | 7.2 | 11.3 | 3.1 | 20.6 | 1.5 | 18.5
COc1ccc(C2N=C(SCc3ccccc3Cl)NC(C)=C2C(=O)Nc2ccc(Br)cc2)cc1 (stereo unspecified) | 8.2 | 13.3 | 6.7 | 11.3 | 15.4 | Active | 7.2 | 10.8 | 4.6 | 20.6 | 3.1 | 17.9
COc1ccc(C2N=C(SCc3ccc(Cl)cc3)NC(C)=C2C(=O)Nc2ccc(Br)cc2)cc1 (stereo unspecified) | 16.5 | 30.3 | 12.3 | 22.7 | 29.2 | Active | 20 | 23.7 | 7.2 | 39.2 | 3.1 | 37.9
COc1ccc(C2N=C(SCc3ccccc3Cl)NC(C)=C2C(=O)Nc2ccc(F)cc2)cc1OC (stereo unspecified) | 17 | 30.3 | 11.8 | 25.3 | 30.3 | Active | 21 | 23.2 | 6.2 | 39.2 | 2.6 | 35.9
COc1ccc(C2N=C(SCc3ccc(Cl)cc3)NC(C)=C2C(=O)Nc2ccc(F)cc2)cc1OC (stereo unspecified) | 15.5 | 26.7 | 10.3 | 20.1 | 24.1 | Active | 20 | 22.2 | 5.7 | 37.1 | 3.1 | 31.3
CC1=C(C(=O)Nc2ccc(F)cc2)C(c2ccc([N+](=O)[O-])cc2)N=C(SCc2cccc(Cl)c2)N1 (stereo unspecified) | 9.8 | 16.4 | 7.2 | 11.9 | 15.9 | Active | 10.8 | 12.9 | 4.1 | 21.1 | 2.1 | 18.5
COc1ccc(C2N=C(SCc3cccc(Cl)c3)NC(C)=C2C(=O)Nc2ccc(F)cc2)cc1OC (stereo unspecified) | 10.8 | 17.4 | 8.2 | 13.4 | 14.9 | Active | 13.3 | 15.5 | 5.2 | 20.1 | 2.1 | 16.4
CC1=C(C(=O)Nc2ccc(F)cc2)C(c2ccc([N+](=O)[O-])cc2)N=C(SCc2ccc(F)cc2)N1 (stereo unspecified) | 17 | 25.6 | 10.8 | 20.1 | 25.6 | Active | 13.8 | 19.6 | 5.7 | 33 | 3.1 | 30.3
